# Data from ChEMBL document CHEMBL4513216, “Probing the Open Global Health Chemical Diversity Library for Multistage-Active Starting Points for Next-Generation Antimalarials” (ACS Infect Dis, 2020).
# Assay: Toxicity liver stage against HepG2, at 10uM
# Assay type: cell-based
# Design: test concentration 10 uM, cell line HepG2-A16-CD81EGFP
# Conditions: human, HepG2-A16-CD81EGFP cells; read-out: INHIBITION
# In short: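 Uninfected HepG2-A16-CD81EGFP cells, 3 × 10^3 per well, 1536-well, plated on prespotted compound at 10 μM final, parasite-free screening media added to match infected plates; puromycin 10 μM positive, DMSO 0.5% negative; run in parallel with 48 h PbLuc assay at 37 °C, 5% CO2; viability by CellTiter-Glo luminescence, normalized to controls.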
row,Structure (SMILES),cytotoxicity at 10 µM [%]
1,CCN1CCN(C(=O)CCn2cccc2)CC1,7.66
2,C[S+](C)[c-]1c(=O)[nH]c(=O)n(CCc2ccc(F)cc2)c1=O,2.86
3,COCCn1cc(CC(=O)Nc2cc(C)n(C)n2)c2ccccc21,-1.96
4,O=c1[nH]c2nc(N3CCCC3)ncc2c(=O)n1-c1cccc(F)c1,8.24
5,O=C1CC(c2ccc(O)cc2)c2c(n3ccsc3nc2=O)N1 (centres undefined),-3.12
6,CCn1cc(C(=O)Nc2cc(C)ccc2C)cn1,0.946
7,CCOCC(=O)N1CCC(Oc2ccc(Cl)cn2)CC1,7.39
8,CNC(=O)[C@@]12CCC3(CCN(C(C)=O)CC3)[C@@H]1CN(S(C)(=O)=O)C2,-3.61
9,O=C1NC(c2ccccc2)=N[C@@]12CC[C@@H]1CN(CC3CCOCC3)C[C@@H]12,4.01
10,CCCN1CCN(C(=O)c2ccn(COc3ccc(F)cc3)n2)CC1,8.88
11,CC(C)C(=O)N1CCN(c2ncnc3cc4c(cc23)OCCO4)CC1,2.41
12,c1ccc2c(N3CCCCC3)cnnc2c1,-5.34
13,Cc1cc(N2CCOC(c3ccccn3)C2)nc(N)n1 (centres undefined),4.4
14,CN(C)Cc1cccc(-c2cccnc2C(=O)NCc2ccco2)c1,4.16
15,Cc1nccc(C2CN(Cc3ccc(-c4ccccc4C(=O)O)o3)C2)n1,4.28
16,CS(=O)(=O)c1cn[nH]c1C1CCCN(C(=O)Cn2cccn2)C1 (centres undefined),-11.7
17,CNc1cc(C2CCCN2S(=O)(=O)c2cccc(F)c2)ccn1 (centres undefined),-22.7
18,Cc1noc(C)c1-c1nc(N(C)CCN(C)C)ncc1-c1cnccn1,-12.4
19,Cc1cnc(-c2nc(C3CCN(C(=O)Cc4ccsc4)CC3)no2)cn1,-29.5
20,Clc1ccccc1CN1CCCC(c2nnc(-c3cnccn3)o2)C1 (centres undefined),-10.3
21,O=C(NCCN1CCOCC1)Nc1cnc2cc(Cl)ccc2c1O,-24
22,COc1ccc(CN(C)[C@@H]2CN(C(=O)c3cnn(C)c3)C[C@H]2O)cc1,-21.9

row,Structure (SMILES),cytotoxicity at 10 µM [%]
1,CCC(C(=O)NCc1ccn(-c2ccc(F)cc2)n1)N1CCCC1=O (centres undefined),-5.63
2,O=S(=O)(CCCn1cncn1)Cc1cccc(F)c1,2.31
3,CN1CCN(C2CCN(Cc3noc(C4CC4)n3)CC2)C1=O,8.54
4,COc1c(C2CCCN2C(=O)c2ccc(C(N)=O)s2)c(C)nn1C (centres undefined),0.00973
5,Cc1ccc(CN(C(=O)NC2CCS(=O)(=O)C2)C2CC2)o1 (centres undefined),-155
6,O=C(NC1CCN(Cc2ccc(F)cc2)CC1)c1ccc2c(c1)CCC2,2.55
7,CNC(=O)c1cccc(CN2CCC(N(C)Cc3ncc(C)o3)C2)c1 (centres undefined),-103
8,CC(NC(=O)Nc1cnn(CC(N)=O)c1)c1ccc(Cl)s1 (centres undefined),11.5
9,Cc1noc(CNc2cc3c(cc2Cl)NC(=O)CO3)n1,3.07
10,Cc1cc(NC(=O)N2CCCC(O)C2)nn1-c1ccccc1Cl (centres undefined),4.99
11,CCCn1nc2c(cc1=O)CN(Cc1c(C)noc1C)CC2,-5.03
12,CCCC(NC(=O)c1ccc(OC)cc1C)c1nnn[nH]1 (centres undefined),2.06
13,Cc1ccc(C)c(NC(=O)Cc2c(C)nc3c(c2C)c(=O)[nH]n3C)c1,15.4
14,O=C(Nc1cccnc1)Nc1cccc(CN2CCC(O)CC2)c1,-4.06
15,CC1CN(CC(=O)NC(=O)NCc2cccs2)CCN1CC(F)(F)F (centres undefined),-0.402
16,CSc1ccsc1C(=O)NC(C)c1ccc2c(c1)CCC(=O)N2 (centres undefined),1.28
17,CC1CCN(CC2CCN(C(=O)c3c[nH]c4ncccc34)CC2)CC1,10
18,CCNC(=O)CNC(=O)c1ccn(S(=O)(=O)c2ccc(C)cc2)c1,-5.73
19,CC(NCC1CCS(=O)(=O)CC1)c1cccc(OC(F)F)c1 (centres undefined),-5.16
20,CN(CCC#N)C(=O)CN1CCC(c2cc3ccccc3[nH]2)CC1,4.35
21,Cc1ccc(C(O)CNC(=O)CCCc2ccccn2)o1 (centres undefined),0.166
22,CCC(C)c1cc(C(=O)N(CC(=O)NC)c2cccc(F)c2)on1 (centres undefined),6.33

row,Structure (SMILES),cytotoxicity at 10 µM [%]
1,CCC(C)NS(=O)(=O)c1ccc(C(=O)NC2(C#N)CCC2)cc1 (centres undefined),-7.79
2,Cc1ccccc1CNc1ccccc1OCC(=O)N1CCOCC1,-2.38
3,COCCNC(=O)N1CCCC1COc1ccccc1 (centres undefined),2.04
4,CC(=O)N(C)C1CCCc2nc(C)sc21 (centres undefined),-4.97
5,CCn1c(CN(C)CC(=O)N(C)C)nc2c(F)cccc21,-4.36
6,Cc1nnc(SCCC(=O)N(C)Cc2ccc(Cl)s2)[nH]1,14.4
7,CN(Cc1cc(F)ccc1C#N)CC(C)(CO)CO,-10.4
8,CC(C)C(NC(=O)c1ccc(Cl)cc1Cl)C(=O)Nc1ccn(C)n1 (centres undefined),1.5
9,c1cnn(CCNCc2csc(-c3ccc4c(c3)OCO4)n2)c1,4.12
10,O=C(CCc1ccsc1)NCC1CCN(c2ccccc2)C1 (centres undefined),21.1
11,Cc1nc(CN2C(=O)CCC23CCN(Cc2ccco2)CC3)cs1,-105
12,Cc1nc(N2CCCC2)nc2c1CCN(C(=O)c1ccoc1C)CC2,-111
13,CNC(=O)C1Cn2ccnc2C2(CCN(Cc3c(C)noc3C)CC2)O1 (centres undefined),-68.6
14,Cc1occc1C(=O)N1CCN2C[C@H](Oc3cccnc3)C[C@H]2C1,-4.15
15,CCOc1ccccc1CC(=O)N1C[C@@H](C(=O)O)[C@H](C2CC2)C1,1.12
16,CC(C)CN1C[C@@H](C(=O)O)C[C@@H](C(=O)NCc2ccncc2)C1,-147
17,Cc1nc(N(C)C)ncc1C(=O)N[C@H]1Cc2ccccc2[C@@H]1N,1.81
18,CC1CCN(S(=O)(=O)N2CCc3c(c(C(=O)O)nn3CC3CC3)C2)CC1,-0.65
19,Cc1ccc2oc(=O)n(CCC(=O)N3CCCC4(CNC(=O)O4)C3)c2c1 (centres undefined),-6
20,CN(CCO)C[C@@H]1CN(C(=O)c2cccc(OC(F)F)c2)C[C@@H]1CO,-0.185
21,Cc1cnn(CCC(=O)N2CCN(C(=O)C3CC3)[C@@H]3CS(=O)(=O)C[C@@H]32)c1,0.168
22,O=C(CC1CCc2ccccc21)N1CCC(C(=O)O)(n2ccnc2)CC1 (centres undefined),10.7

row,Structure (SMILES),cytotoxicity at 10 µM [%]
1,CCn1c(CN(C)C)nnc1C1CCN(Cc2ccncc2)CC1,8.18
2,Cc1ccccc1-n1cc(-c2ccnc(N3CCCC(O)C3)n2)cn1 (centres undefined),6.48
3,CCc1cnc(N)nc1N(C)CCc1cnn(C)c1,55.9
4,Cc1ccc(N2CCN(C(=O)CCc3n[nH]c(C)n3)CC2=O)cc1,-4.06
5,COc1ccc(C[C@@H]2CC[C@H](CN(C)C3CCN(C)CC3)O2)cc1,-7.25
6,CN(C)CC1(O)CCCN(C(=O)c2ccccc2-n2cncn2)C1 (centres undefined),2.11
7,CNC(=O)c1cccnc1N1CCN(Cc2ccccc2)C(CCO)C1 (centres undefined),-6.03
8,C[C@@H]1CN(Cc2ccncc2)C[C@@]1(O)C1CC1,-5.08
9,O=C(NCCc1csc(-c2ccncc2)n1)C1CC(=O)N(C2CC2)C1 (centres undefined),-8.44
10,CN(CC1(O)CCCN(CCC2CCCCC2)C1=O)C1CCOCC1 (centres undefined),12.7
11,CCc1csc(C2CCCN(C(=O)c3ccc(=O)n(CC)n3)C2)n1 (centres undefined),-1.52
12,Cn1ccc(CN2CCC(OCc3ccccc3)CC2)cc1=O,0.259
13,Cc1cc(C)n(CC2CN(CCC(=O)NC3CCCCC3)CCO2)n1 (centres undefined),-2.95
14,CCOc1ncccc1C(=O)N1CCCC1Cn1nc(C)cc1C (centres undefined),-4.45
15,COc1cccc(-n2nnc(C(=O)N3CCCCCC3)c2C)c1,-9.71
16,Cc1ccsc1C(=O)N(C)Cc1ccncc1,-4.54
17,CS(=O)(=O)Cc1ccc(CNC(=O)N2CCC(C(N)=O)C2)cc1 (centres undefined),-6.43
18,OC(COCc1cccs1)CN1CCc2c(ncn2C2CC2)C1 (centres undefined),-4.29
19,Cc1cnn(CC2CCCN2CCCS(=O)(=O)N(C)C)c1 (centres undefined),-7.45
20,Cc1cc(OCC(=O)N2CCCC2c2noc(C)n2)no1 (centres undefined),-11.1
21,CCn1cnnc1CNC(=O)c1cc(Cl)ccc1I,-5.98
22,COc1ccc(NC(=O)NCC(O)c2ccccc2F)c(OC)c1 (centres undefined),3.22

row,Structure (SMILES),cytotoxicity at 10 µM [%]
1,CCNC(c1ccc(Br)cc1)c1cccnc1 (centres undefined),-0.1
2,N#Cc1cccc(S(=O)(=O)NC(=O)COC2CCCC2)c1,-4.79
3,CSc1nccn1-c1cccc(C(=O)NCCCN2CCOCC2)c1,-4.74
4,CN1CCCN(C(=O)NCc2csc(Br)c2)CC1,-5.85
5,CCOCC(O)CN1CCN(C(=O)Cc2ccc(C)nc2)CC1 (centres undefined),-4.97
6,CN(Cc1cnn(C)c1)C(=O)NC1CCN(c2ncccn2)CC1,-5.82
7,COc1ncccc1NC(=O)C1CCS(=O)(=O)C1 (centres undefined),-4.48
8,CCc1nc(CN(C)C2CCN(Cc3ccc(C#N)cc3F)C2)no1 (centres undefined),-7.12
9,c1cc(CNc2cnc(C3CCCN3)cn2)ccn1 (centres undefined),-6.77
10,Cn1cc(CN2CC[C@H]3CO[C@H](CNc4ncccn4)[C@H]3C2)cn1,-15.6
11,CS(=O)(=O)N1Cc2nccn2CC(CNC(=O)c2cccnc2)C1 (centres undefined),-143
12,Cc1ccc(N2CCC3(CCC(=O)N3Cc3ccncc3)CC2)nn1,-110
13,Cc1cccc(COC[C@H]2CC[C@H]3[C@H](CCN3C(=O)CC3CC3)O2)n1,-4.66
14,CN(Cc1cccnc1)C[C@@H]1OC[C@H]2CN(Cc3ccoc3)CC[C@H]21,-137
15,CN(C)C(=O)CN1CCc2ncnc(N(C)C)c2CC1,-93.2
16,CS(=O)(=O)NC[C@H]1OC[C@H]2CN(CCc3ccccc3)CC[C@H]21,-3.53
17,COCCN1CC[C@@H]2O[C@H](COCc3csc(C)n3)CC[C@@H]21,-76.7
18,CC(C)N(C)Cc1n[nH]c2c1CCN(C(=O)c1ccc[nH]1)C2,-133
19,CC(C)(N)CNS(=O)(=O)Cc1cccc2cccnc12,14.5
20,O=C(c1cc[nH]n1)N1CCC2(CC1)CC(Oc1cccnc1)CO2 (centres undefined),6.7
21,CC(C)n1c(=O)[nH]c2cn(-c3ccc(F)cc3)c(=O)n21,-7.74
